Measured values published in ChEMBL document CHEMBL1152859, “The novel phosphoramidate derivatives of NSAID 3-hydroxypropylamides: synthesis, cytostatic and antiviral activity evaluations” (Eur J Med Chem, 2009).
The source made the active and inactive calls. The rule behind the calls is not given here.

Key:
[1] = system: L1210; experiment: Cytostatic activity against mouse L1210 cells after 48 hrs by MTT assay; format: functional, cell-based; conditions: L1210, 48 h
[2] = Cytostatic activity against human Molt4/C8 cells after 72 hrs by MTT assay; format: functional, cell-based; conditions: MOLT-4, 72 h
[3] = system: CCRF-CEM; experiment: Cytostatic activity against human CEM cells after 72 hrs by MTT assay; format: functional, cell-based
[4] = system: HeLa; experiment: Cytostatic activity against human HeLa cells after 72 hrs by MTT assay; format: functional, cell-based
How it was run: (§1)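 Monolayer cells were grown in DMEM with 10% FBS, 2 mM L-glutamine, penicillin and streptomycin at 37 °C under 5% CO2. They were seeded on day 0 at 1 × 10⁴ to 3 × 10⁴ cells/ml and exposed to five 10-fold dilutions (10⁻⁸ to 10⁻⁴ M) for 72 h, with a solvent control. Read-out was MTT. Quadruplicates in three experiments (WI 38: one experiment). IC50 by linear regression of percentage-of-growth.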

[5] = system: MIA PaCa-2; experiment: Cytostatic activity against human MIAPaCa2 cells after 72 hrs by MTT assay; format: functional, cell-based; conditions: MIA PaCa-2, 72 h; how it was run: as §1
[6] = system: SW-620; experiment: Cytostatic activity against human SW620 cells after 72 hrs by MTT assay; format: functional, cell-based; conditions: SW-620, 72 h; how it was run: as §1
[7] = system: MCF7; experiment: Cytostatic activity against human MCF7 cells after 72 hrs by MTT assay; format: functional, cell-based; conditions: MCF7, 72 h; how it was run: as §1
[8] = system: NCI-H460; experiment: Cytostatic activity against human H460 cells after 72 hrs by MTT assay; format: functional, cell-based; conditions: NCI-H460, 72 h; how it was run: as §1
[9] = Cytostatic activity against human WI38 cells after 72 hrs by MTT assay; format: ADME, cell-based; conditions: WI-38, 72 h; how it was run: as §1
[10] = system: Human immunodeficiency virus 1; experiment: Antiviral activity against HIV1 3B infected in human CEM cells assessed as inhibition of virus-induced cytopathicity; format: functional, organism-based; conditions: CCRF-CEM
[11] = system: Human immunodeficiency virus 2; experiment: Antiviral activity against HIV2 ROD infected in human CEM cells assessed as inhibition of virus-induced cytopathicity; format: functional, organism-based; conditions: CCRF-CEM
[12] = system: Human alphaherpesvirus 1; experiment: Antiviral activity against Herpes simplex virus 1 infected in HEL cells assessed as inhibition of virus-induced cytopathicity; format: functional, organism-based
[13] = system: Human alphaherpesvirus 2; experiment: Antiviral activity against Herpes simplex virus 2 infected in HEL cells assessed as inhibition of virus-induced cytopathicity; format: functional, organism-based
[14] = system: Vaccinia virus; experiment: Antiviral activity against Vaccinia virus infected in HEL cells assessed as inhibition of virus-induced cytopathicity; format: functional, organism-based; conditions: Orthopoxvirus vaccinia
How it was run: (§2)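 Cell cultures were exposed for 2 h to 100 CCID50 of virus, and residual virus was then removed. Infected cells were further incubated with medium containing varying compound concentrations for 3 days at 37 °C. Virus-induced cytopathogenicity was scored microscopically. EC50 is the concentration giving a 50% reduction of cytopathogenicity.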

[15] = system: Human alphaherpesvirus 3; experiment: Antiviral activity against Varicella-Zoster virus infected in HEL cells assessed as inhibition of virus-induced cytopathicity; format: functional, organism-based
[16] = system: Cytomegalovirus; experiment: Antiviral activity against Cytomegalovirus infected in HEL cells assessed as inhibition of virus-induced cytopathicity; format: functional, organism-based
How it was run: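 Confluent HEL fibroblasts were infected with CMV strains Davis and AD-169 at 100 PFU per well for 2 h, then virus was removed. Graded concentrations were added in duplicate and cultures kept 7 days at 37 °C. Cytopathogenicity was scored microscopically after ethanol fixation and Giemsa staining. EC50 is the 50% reduction.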

[17] = system: Vesicular stomatitis virus; experiment: Antiviral activity against Vesicular stomatitis virus infected in HEL cells assessed as inhibition of virus-induced cytopathicity; format: functional, organism-based; how it was run: as §2
[18] = system: Human respirovirus 3; experiment: Antiviral activity against Parainfluenza-3 virus infected in african green monkey Vero cells assessed as inhibition of virus-induced cytopathicity; format: functional, organism-based
How it was run: (§3)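 Cells were infected with 100 CCID50 of virus for 2 h, then residual virus was removed. Medium with graded compound concentrations was added and cultures were kept 3 days at 37 °C. Cytopathogenicity was scored microscopically. EC50 is the concentration reducing virus-induced cytopathogenicity by 50%.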

[19] = system: Mammalian orthoreovirus 1; experiment: Antiviral activity against Reovirus 1 infected in african green monkey Vero cells assessed as inhibition of virus-induced cytopathicity; format: functional, organism-based; how it was run: as §3
[20] = system: Sindbis virus; experiment: Antiviral activity against Sindbis virus infected in african green monkey Vero cells assessed as inhibition of virus-induced cytopathicity; format: functional, organism-based; how it was run: as §3
[21] = system: Coxsackievirus B4; experiment: Antiviral activity against Coxsackievirus B4 infected in african green monkey Vero cells assessed as inhibition of virus-induced cytopathicity; format: functional, organism-based; how it was run: as §3
[22] = system: Punta Toro virus; experiment: Antiviral activity against Punta Toro virus infected in african green monkey Vero cells assessed as inhibition of virus-induced cytopathicity; format: functional, organism-based; how it was run: as §3
[23] = system: Respiratory syncytial virus; experiment: Antiviral activity against Respiratory syncytial virus infected in human HeLa cells assessed as inhibition of virus-induced cytopathicity; format: functional, organism-based; how it was run: as §3
[24] = system: Vesicular stomatitis virus; experiment: Antiviral activity against Vesicular stomatitis virus infected in human HeLa cells assessed as inhibition of virus-induced cytopathicity; format: functional, organism-based; how it was run: as §2
[25] = system: Coxsackievirus B4; experiment: Antiviral activity against Coxsackievirus B4 infected in human HeLa cells assessed as inhibition of virus-induced cytopathicity; format: functional, organism-based; how it was run: as §3

With `COC(=O)[C@H](C)NP(=O)(OCCCNC(=O)Cc1ccccc1Nc1c(Cl)cccc1Cl)Oc1ccc(Cl)cc1` (stereo not given in full) the IC50 [1] was 13 µM, the IC50 [2] was 9.7 µM and the IC50 [3] was 22 µM. The IC50 [4] was 16 µM, the IC50 [5] was 16 µM and the IC50 [6] was 16 µM. The IC50 [7] was 9 µM, the IC50 [8] was 17 µM and the IC50 [9] was 18 µM. The Activity [10] was “inactive”, the Activity [11] was “inactive” and the Activity [12] was “inactive”. For the same compound, the Activity [13] was “inactive”, the Activity [14] was “inactive” and the Activity [15] was “inactive”. The Activity [16] was “inactive”, the Activity [17] was “inactive” and the Activity [18] was “inactive”. For the same compound, the Activity [19] was “inactive”, the Activity [20] was “inactive” and the Activity [21] was “inactive”. The Activity [22] was “inactive”, the Activity [23] was “inactive” and the Activity [24] was “inactive”. For the same compound, the Activity [25] was “inactive”.
